Source: PubChem BioAssay (The Scripps Research Institute Molecular Screening Center)
The list is not random: actives were taken first. Their share in the collection is about 3.1%.
GPR7 antag – antagonists of human GPR7 (neuropeptides B/W receptor 1); GPR7-expressing cells, fluorescence antagonist assay; P48145; inhibition, % at 4.4 µM; 1.1% of 290,000 active; AID 1861; in the data active means inhibition above about 16%, passing the limit was not always enough;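 further: cells stimulated with the agonist NPW; 0% = agonist with vehicle and 100% = vehicle without agonist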
Target sequence (P48145 whole entry, looked up): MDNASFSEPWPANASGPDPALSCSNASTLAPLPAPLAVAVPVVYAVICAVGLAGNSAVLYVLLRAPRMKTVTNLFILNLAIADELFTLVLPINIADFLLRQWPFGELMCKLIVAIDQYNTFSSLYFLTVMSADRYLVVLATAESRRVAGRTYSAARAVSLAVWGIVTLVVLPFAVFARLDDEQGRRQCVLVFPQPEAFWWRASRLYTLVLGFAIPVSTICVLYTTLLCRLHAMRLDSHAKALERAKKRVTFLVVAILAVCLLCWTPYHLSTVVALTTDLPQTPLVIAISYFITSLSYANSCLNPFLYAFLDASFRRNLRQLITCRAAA
GalR3 antagonist – blocks the human galanin receptor 3 | HEK293 GalR3-CNG cAMP membrane potential fluorescence; galR3 body fused to GalR1 C-terminus | 0.44% of 360,000 active | inhibition, % at 3 µM | O60755;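 active means inhibition above the screen-wide average plus 3 SD, cut at about 13% in these data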;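 further: forskolin and galanin both at EC90 stimulate the cells; cAMP rise reported by CNG channel membrane potential dye signal; 0% = forskolin plus galanin with DMSO and 100% = forskolin alone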
Target sequence (O60755 1-299 limits assumed): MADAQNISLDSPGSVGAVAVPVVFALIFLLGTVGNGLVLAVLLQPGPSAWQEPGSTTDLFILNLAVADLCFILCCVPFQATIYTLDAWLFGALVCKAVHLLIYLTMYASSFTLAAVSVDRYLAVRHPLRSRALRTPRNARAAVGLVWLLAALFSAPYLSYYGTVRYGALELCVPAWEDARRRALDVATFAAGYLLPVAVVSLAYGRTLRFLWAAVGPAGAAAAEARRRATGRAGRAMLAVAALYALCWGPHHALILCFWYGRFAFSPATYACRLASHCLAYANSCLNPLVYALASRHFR
OX1R antag-1 – human HCRTR1 antagonism; O43613; CHO/OX1R cells, Fluo-8 calcium fluorescence, orexin A; inhibition, % at 5 µM; 0.43% of 330,000 active; AID 434989;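 active means inhibition above its plate's threshold, mean inhibition of all tested compounds on the plate plus 3 SD, cut at about 37% in these data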;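 further: 0% = orexin A challenge wells and 100% = SB-334867-A antagonist wells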
OX1R antag-2 – OX1R (human) antagonism; O43613; OX1R-expressing cells, FRET antagonist read-out; inhibition, % at 6.6 µM; 1.8% of 330,000 active; AID 485270; in the data active means inhibition mostly above about 38%, no sharp cut-off; inactive means mostly below about 40%;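 further: 0% = agonist challenge alone and 100% = reference antagonist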
CHO parental Ca – signal in parental CHO cells, OX1R antagonist counter-screen; inhibition, % at 5.6 µM; 0.63% of 330,000 active; AID 463079; parental CHO-K1, ATP-induced calcium, Fluo-8 fluorescence;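 active means inhibition above that plate's mean sample inhibition plus 3 SD, cut at about 26% in these data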;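 further: 0% = ATP-challenged DMSO wells and 100% = DMSO wells without ATP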
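Test system: untransfected parental CHO cell line; also added: ATP stimulus; dosing: 5.6 µM, single dose; signal: calcium-sensitive Fluo-8 fluorescence; measure: percent inhibition of ATP-evoked calcium rise, normalized to controls; benchmarks: low control ATP plus DMSO, high control DMSO only; replication: one well per compound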
The depositor's hits bear a star; . = not tested or not shown.

SMILES	GPR7 antag	GalR3 antagonist	OX1R antag-1	OX1R antag-2	CHO parental Ca
O=C1CCCc2c1nc(-c1ccc([N+](=O)[O-])cc1)n2O	-6	-3	-14	48*	1
O=S(=O)(NCC1CCCO1)c1cccc2nsnc12 (centres undefined)	3	-3	-3	41*	4
COCCn1c(SCC(=O)Nc2ccc(NC(=O)c3ccco3)c(OC)c2)nc2ccccc2c1=O	-8	-8	-34	12	-5
Cc1ccc(CN2C(=O)CCC2(C)c2nnnn2-c2ccc3c(c2)OCCO3)cc1 (centres undefined)	.	-9	.	.	.
Cc1ccc2nc3c(cc(C(=O)NC4CCCC4)c(=N)n3CCCn3ccnc3)c(=O)n2c1	-11	.	-1	84*	-7
CCc1nc2ccc(C(=O)NCCN3CCOCC3)cn2c1N(C=O)Cc1ccc(OC)cc1	.	-2	.	.	.
C[C@H]1CN([C@@H](C)CO)C(=O)CCCn2cc(nn2)CO[C@@H]1CN(C)S(=O)(=O)c1ccc(Oc2ccccc2)cc1	.	0	.	.	.
COc1cc(/C=C2/SC(=S)N(Cc3ccccc3)C2=O)ccc1O	-11	-2	33	8	33*
Cc1cc(C2(c3ccc(O)c(C)c3)C(=O)Nc3ccccc32)ccc1O	-11	1	18	13	43*
Cc1ccsc1C1C=C(c2cccc(Br)c2)Nc2ncnn21 (centres undefined)	12	.	45*	51	-15
FC(F)(F)c1ccc(-c2cccc3c2C2CC3CCN2C(=S)NCCc2ccccc2)cc1 (centres undefined)	.	-3	.	.	.
N#CC1=C(N)SC(N)=C(C#N)C1Cc1ccccc1	-2	-1	36	39*	5
O=C(NCCc1ccccc1Cl)[C@@H]1CCCN1C(=O)[C@H](Cc1cccnc1)NC(=O)N1CCOCC1	.	-2	.	.	.
O=[N+]([O-])c1ccc(-c2nnc(-c3ccccc3)c(NCCCO)n2)cc1	-11	-2	-3	38*	1
O=c1cc(-c2ccccc2Cl)oc2c(NS(=O)(=O)c3cc(Cl)cc(Cl)c3O)ccc(O)c12	13	.	43	70*	75*
CCOC(=O)[C@@H](NC(=O)CC[C@H]1O[C@@H](n2ccc(=O)[nH]c2=O)[C@H](O)[C@@H]1O)C(C)C	.	-5	.	.	.
O=C(CN1C(=O)c2ccc([N+](=O)[O-])cc2C1=O)Nc1ccccc1N1CCCC1	.	-2	1	52*	-1
O=C(CSc1nc(Cc2ccccc2)nc2ccccc12)c1ccc2c(c1)OCCO2	-1	-8	-22	41*	0
Cc1ccc(O)c(-c2cc(C(=O)Nc3cccnc3)[nH]n2)c1	7	2	-3	23	-9
CC(C)(C)c1ccc(OCCSc2nc3ccccc3n2CC(=O)O)cc1	-3	-10	-2	4	0
O=Nc1ccc(Br)cn1	.	1	.	.	.
CCOc1ccccc1OCC(=O)OCC(=O)NNC(=O)c1ccc([N+](=O)[O-])cc1	-18	-2	-4	55*	-11
O=C(c1cc2sccc2n1Cc1ccccc1)N1CCN(c2nc3ccccc3s2)CC1	24	-4	-10	17	35*
CCC(=O)OCC(=O)Nc1ccc(OC)cc1[N+](=O)[O-]	1	0	-5	49*	-4
O=C(Cn1cnc([N+](=O)[O-])n1)NCc1ccccc1	7	2	2	72*	-2
SMILES	GPR7 antag	GalR3 antagonist	OX1R antag-1	OX1R antag-2	CHO parental Ca
CCCc1nc2c(C)cc(Br)cn2c1Cc1cccc(Cl)c1	.	-6	.	.	.
O=C(CCN1C(=O)/C(=C/c2cccs2)SC1=S)Nc1cccc(O)c1	-3	2	6	18	-1
Cc1ccc(S(C)(=O)=NC(=O)NC(=O)c2c(Cl)cccc2Cl)cc1 (centres undefined)	3	1	1	10	-11
O=C(Nc1ccc([N+](=O)[O-])cc1)Nc1nc(-c2ccc(Cl)s2)cs1	-7	-7	28	28	57*
CC(=O)Oc1ccccc1/C=C/c1ccc2ccccc2[n+]1C	-3	-6	-5	66*	-15
CC1=CC(=O)C=CC1=Nc1ccc(N(C)C)cc1	.	5	.	.	.
CCCCc1c(-c2ccccc2OC)ncn1Cc1ccc(OC)cc1	.	-7	.	.	.
C[C@@H]1C=CCCO[C@]12C(=O)N(Cc1ccc(F)cc1)c1ccccc12	.	-3	.	.	.
Cc1ccc2nc(NC(=O)c3ccccn3)sc2c1	1	-7	33	29	27*
CN1C(=O)[C@@]2(C3=C(CCCC3=O)OC3=C2C(=O)CC(C)(C)C3)c2ccccc21	.	-4	.	.	.
Cc1ccc(C(=O)OCC(=O)NNC(=O)c2ccc([N+](=O)[O-])cc2)o1	.	0	-10	41*	-11
O=C1C(Cl)=C(Nc2ccccc2)C(=O)c2ccccc21	-11	2	18	40	24
O=C(Nc1ncccn1)c1ccc([N+](=O)[O-])cc1Cl	-14	-7	-6	35	6
O=C1C(NS(=O)(=O)c2ccc(Br)cc2)=C(N2CCCCC2)C(=O)c2ccccc21	-19	-2	-34	53*	-29
COC(=O)c1sccc1-c1ccc(C(=O)Nc2ccccc2)o1	8	-5	-2	59*	-10
O=C1c2ccccc2[C@@H]2C[C@@H](O)[C@H](Nc3cccc4ccccc34)CCN12	.	-3	5	42*	-12
COc1cc(/C=C2/SC(=S)N(CCC(=O)Nc3cccnc3)C2=O)cc(OC)c1OC	.	-6	.	.	.
CNc1ccccc1C(C)(C)c1cc(-c2cccc(Br)c2)no1	-11	-9	33	20	45*
COc1ccc2ccccc2c1CN1CCN(c2ncc(Cc3ccccc3)cn2)CC1	.	-6	.	.	.
COCCCn1c(SCC(=O)N2CCCC2=O)nc2ccccc2c1=O	.	-6	.	.	.
Cc1ccc(N=C2NC(=O)c3cc([N+](=O)[O-])ccc32)cc1	3	-3	-1	56*	9
Cc1ccc(-c2cc3nc(NCCc4ccncc4)n(C)c(=O)c3s2)cc1	.	-6	.	.	.
Cc1cccc(Nc2nc(-c3ccccn3)cs2)n1	-3	-4	20	66*	-5
C=CCN1N=C(c2ccc(NC(=O)c3ccccc3)cc2)CSC1=O	3	5	-9	9	47*
CCN(CC)S(=O)(=O)c1ccc(N2CCN(c3ccccc3OC)CC2)c(N)c1	-5	-7	6	38	61*
COc1ccc(/C=N/Nc2ncnc(Cl)c2N)cc1OC	-8	-1	-4	56*	-3
O=C(C(=O)N(C1CCCCC1)C1CCCCC1)c1ccccc1	.	-2	.	.	.
COc1ccc(NC(=O)C[C@H]2C(=O)N(Cc3ccccc3)C[C@@H]2C)cc1	.	0	.	.	.
O=C(O)c1cccc(NC(=S)N/N=C/c2ccccc2OCc2ccc(Br)cc2)c1	-8	2	16	50	42*
Cn1c(N)c(C(=O)COC(=O)c2ccccc2C(=O)c2ccc(Cl)c([N+](=O)[O-])c2)c(=O)n(C)c1=O	.	.	12	36*	-2
